Converted amounts (≈) assume the structure as drawn.
What was measured:
[1] = Selectivity index, ratio of CC50 for African green monkey Vero cells to MIC for Staphylococcus aureus ATCC 29213; type: toxicity; details: read-out: Selectivity Index
How it was run: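 Selectivity index is calculated as the Vero CC50 divided by the MIC against S. aureus ATCC 29213. CC50 comes from a 72 h MTT assay at 100–5 mg/L. MIC comes from CLSI broth microdilution at ~10⁶ CFU/mL, 37 °C, 16–18 h.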

[2] = tested on: Klebsiella pneumoniae; experiment: Antibacterial activity against Klebsiella pneumoniae ATCC BAA-1705 after 16 to 18 hrs by CLSI method; type: functional
How it was run: (§1)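 Broth microdilution MIC per CLSI. A single colony from Mueller-Hinton agar is grown overnight in cation-supplemented Mueller-Hinton broth (37 °C, shaking, 18–24 h). Incubation is 37 °C for 16–18 h. MIC is the lowest concentration with no visible growth. Three independent runs, each in duplicate.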

[3] = tested on: Escherichia coli; experiment: Antibacterial activity against Escherichia coli ATCC 25922 after 16 to 18 hrs by CLSI method; type: functional; how it was run: as §1
[4] = tested on: Mycobacterium tuberculosis; experiment: Antimycobacterial activity against Mycobacterium tuberculosis H37Rv ATCC 27294 after 7 days by pesto blue-dye based broth microdilution assay; type: functional; details: H37Rv ATCC 27294, 168 h
How it was run: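 Broth microdilution in Middlebrook 7H9 with 10% ADC-Tween-80 (0.2% glycerol, 0.05% Tween-80). Compound is added from 10 mg/mL DMSO stocks as two-fold dilutions, 64–0.5 mg/L. Plates are incubated 7 days at 37 °C and read with PrestoBlue resazurin dye. MIC is the lowest concentration inhibiting visible growth, three replicates in duplicate.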

[5] = tested on: Mycolicibacterium fortuitum; experiment: Antimycobacterial activity against Mycobacterium fortuitum by pesto blue-dye based broth microdilution assay; type: functional
[6] = tested on: Acinetobacter baumannii; experiment: Antibacterial activity against Acinetobacter baumannii BAA-1605 after 16 to 18 hrs by CLSI method; type: functional; how it was run: as §1
[7] = tested on: Mycobacteroides chelonae; experiment: Antimycobacterial activity against Mycobacterium chelonae by pesto blue-dye based broth microdilution assay; type: functional
[8] = tested on: Staphylococcus aureus; experiment: Antibacterial activity against Staphylococcus aureus ATCC 29213 after 16 to 18 hrs by CLSI method; type: functional; how it was run: as §1
[9] = tested on: Mycobacteroides abscessus; experiment: Antimycobacterial activity against Mycobacterium abscessus by pesto blue-dye based broth microdilution assay; type: functional
[10] = Cytotoxicity against African green monkey Vero cells after 72 hrs by MTT assay; type: cell-based; details: chlorocebus sabaeus
How it was run: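 Vero cells are seeded at ~10³ per well and held 24 h at 37 °C, 5% CO₂. Compound at 100–5 mg/L is then added for 72 h. MTT is added at […], and formazan is dissolved in DMSO and read at 540 nm. CC50 is the lowest concentration giving 50% loss of viability. Doxorubicin is the positive control. Triplicate experiments.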

[11] = tested on: Pseudomonas aeruginosa; experiment: Antibacterial activity against Pseudomonas aeruginosa ATCC 27853 after 16 to 18 hrs by CLSI method; type: functional; how it was run: as §1
[12] = tested on: Staphylococcus aureus; experiment: Antibacterial activity against methicillin-resistant Staphylococcus aureus NR10192 by CLSI method; type: functional
How it was run: (§2)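 Broth microdilution to CLSI. A single colony from Mueller-Hinton agar is grown overnight in cation-supplemented MHB at 37 °C with shaking, 18–24 h. Levofloxacin is the reference. MIC is the lowest concentration with no visible growth, from three independent runs in duplicate.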

[13] = tested on: Staphylococcus aureus; experiment: Antibacterial activity against vancomycin-resistant Staphylococcus aureus VRS1 by CLSI method; type: functional; how it was run: as §2
[14] = tested on: Staphylococcus aureus; experiment: Antibacterial activity against methicillin-resistant Staphylococcus aureus NR10186 by CLSI method; type: functional; how it was run: as §2
[15] = tested on: Staphylococcus aureus; experiment: Antibacterial activity against methicillin-resistant Staphylococcus aureus NR119 by CLSI method; type: functional; how it was run: as §2
[16] = tested on: Staphylococcus aureus; experiment: Antibacterial activity against methicillin-resistant Staphylococcus aureus NR10191 by CLSI method; type: functional; how it was run: as §2
[17] = tested on: Staphylococcus aureus; experiment: Antibacterial activity against methicillin-resistant Staphylococcus aureus NR10129 by CLSI method; type: functional; how it was run: as §2
[18] = tested on: Staphylococcus aureus; experiment: Antibacterial activity against vancomycin-resistant Staphylococcus aureus VRS4 by CLSI method; type: functional; how it was run: as §2
[19] = tested on: Staphylococcus aureus; experiment: Antibacterial activity against methicillin-resistant Staphylococcus aureus NR10198 by CLSI method; type: functional; how it was run: as §2
[20] = tested on: Staphylococcus aureus; experiment: Antibacterial activity against vancomycin-resistant Staphylococcus aureus VRS12 by CLSI method; type: functional; how it was run: as §2
[21] = tested on: Staphylococcus aureus; experiment: Antibacterial activity against methicillin-resistant Staphylococcus aureus NR10194 by CLSI method; type: functional; how it was run: as §2
[22] = tested on: Staphylococcus aureus; experiment: Antibacterial activity against methicillin-resistant Staphylococcus aureus NR10193 by CLSI method; type: functional; how it was run: as §2
[23] = tested on: Staphylococcus aureus; experiment: Antibacterial activity against methicillin-sensitive Staphylococcus aureus ATCC 29213 by CLSI method; type: functional; how it was run: as §2
[24] = tested on: Acinetobacter baumannii; experiment: Antibacterial activity against Acinetobacter baumannii BAA-1605 after 16 to 18 hrs in presence of PMBN by CLSI method; type: functional
How it was run: (§3)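 MIC per CLSI broth microdilution with compound combined with a sub-lethal level of polymyxin B nonapeptide. Inoculum is ~10⁶ CFU/mL in cation-supplemented Mueller-Hinton broth. Incubation is 37 °C for 16–18 h. MIC is read as the absence of visible growth. Three independent runs, each in duplicate.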

[25] = tested on: Escherichia coli; experiment: Antibacterial activity against Escherichia coli ATCC 25922 after 16 to 18 hrs in presence of PMBN by CLSI method; type: functional; how it was run: as §3

Structure (SMILES) | selectivity ratio [1] | MIC [2] [µg/mL] | MIC [3] [µg/mL] | MIC [4] [µg/mL] | MIC [5] [µg/mL] | MIC [6] [µg/mL] | MIC [7] [µg/mL] | MIC [8] [µg/mL] | MIC [9] [µg/mL] | CC50 at 72 h [10] [µg/mL] | MIC [11] [µg/mL] | MIC [12] [µg/mL] | MIC [13] [µg/mL] | MIC [14] [µg/mL] | MIC [15] [µg/mL] | MIC [16] [µg/mL] | MIC [17] [µg/mL] | MIC [18] [µg/mL] | MIC [19] [µg/mL] | MIC [20] [µg/mL] | also measured
Cc1cccc(-n2cc(COc3cccc(-n4c(/C=C/c5ccc(C#N)cc5)nc5ccccc5c4=O)c3)nn2)c1 | 40 | > 64 | > 64 | > 64 | > 64 | > 64 | > 64 | 0.5 (≈ 0.932 µM) | > 64 | 20 (≈ 37.3 µM) | > 64 |  |  |  |  |  |  |  |  |  | 
C[C@@H](O)[C@H]1C(=O)N2C(C(=O)O)=C(S[C@@H]3CN[C@H](C(=O)N(C)C)C3)[C@H](C)[C@H]12 [MEROPENEM] |  |  |  |  |  |  |  |  |  |  |  | 64 (≈ 167 µM) | > 64 | 16 (≈ 41.7 µM) | > 64 | > 64 | 16 (≈ 41.7 µM) | > 64 | > 64 | > 64 | MIC [21]: 4 µg/mL (≈ 10.4 µM); MIC [22]: > 64 µg/mL; MIC [23]: 4 µg/mL (≈ 10.4 µM)
N#Cc1ccc(/C=C/c2nc3ccccc3c(=O)n2-c2cccc(OCc3cn(Cc4ccccc4)nn3)c2)cc1 | 40 | > 64 | > 64 | > 64 | > 64 | > 64 | > 64 | 0.5 (≈ 0.932 µM) | > 64 | 20 (≈ 37.3 µM) | > 64 | 1 (≈ 1.86 µM) | 32 (≈ 59.6 µM) | 2 (≈ 3.73 µM) | 2 (≈ 3.73 µM) | 1 (≈ 1.86 µM) | 2 (≈ 3.73 µM) | 2 (≈ 3.73 µM) | 2 (≈ 3.73 µM) | 2 (≈ 3.73 µM) | MIC [24]: > 64 µg/mL; MIC [25]: > 64 µg/mL; MIC [21]: 1 µg/mL (≈ 1.86 µM); MIC [22]: 2 µg/mL (≈ 3.73 µM); MIC [23]: 1 µg/mL (≈ 1.86 µM)
C[C@H]1COc2c(N3CCN(C)CC3)c(F)cc3c(=O)c(C(=O)O)cn1c23.C[C@H]1COc2c(N3CCN(C)CC3)c(F)cc3c(=O)c(C(=O)O)cn1c23.O [LEVOFLOXACIN] |  | 64 |  |  |  |  |  | 0.125 |  |  | 0.5 | 8 | 32 | 8 | 16 | 32 | 0.5 | > 64 | 32 | 32 | MIC [21]: 0.5 µg/mL; MIC [22]: 32 µg/mL; MIC [23]: 0.5 µg/mL
CN[C@H](CC(C)C)C(=O)N[C@H]1C(=O)N[C@@H](CC(N)=O)C(=O)N[C@H]2C(=O)N[C@H]3C(=O)N[C@H](C(=O)N[C@H](C(=O)O)c4cc(O)cc(O)c4-c4cc3ccc4O)[C@H](O)c3ccc(c(Cl)c3)Oc3cc2cc(c3O[C@@H]2O[C@H](CO)[C@@H](O)[C@H](O)[C@H]2O[C@H]2C[C@](C)(N)[C@H](O)[C@H](C)O2)Oc2ccc(cc2Cl)[C@H]1O [VANCOMYCIN] |  |  |  |  |  |  |  |  |  |  |  |  | > 64 |  |  |  |  | > 64 |  | > 64 | 
CO[C@H]1/C=C/O[C@@]2(C)Oc3c(C)c(O)c4c(O)c(c(/C=N/N5CCN(C)CC5)c(O)c4c3C2=O)NC(=O)/C(C)=C\C=C\[C@H](C)[C@H](O)[C@@H](C)[C@@H](O)[C@@H](C)[C@H](OC(C)=O)[C@@H]1C [RIFAMPIN] |  |  | 4 (≈ 4.86 µM) |  |  | 4 (≈ 4.86 µM) |  |  |  |  |  |  |  |  |  |  |  |  |  |  | MIC [24]: 0.25 µg/mL; MIC [25]: 0.125 µg/mL
N#Cc1ccc(/C=C/c2nc3ccccc3c(=O)n2-c2cccc(OCc3cn(-c4cccc(Cl)c4)nn3)c2)cc1 | 80 | > 64 | > 64 | > 64 | > 64 | > 64 | > 64 | 0.5 (≈ 0.898 µM) | > 64 | 40 (≈ 71.8 µM) | > 64 | 0.5 (≈ 0.898 µM) | 32 (≈ 57.4 µM) | 0.5 (≈ 0.898 µM) | 0.5 (≈ 0.898 µM) | 1 (≈ 1.8 µM) | 0.5 (≈ 0.898 µM) | 0.5 (≈ 0.898 µM) | 0.5 (≈ 0.898 µM) | 2 (≈ 3.59 µM) | MIC [24]: > 64 µg/mL; MIC [25]: > 64 µg/mL; MIC [21]: 0.5 µg/mL (≈ 0.898 µM); MIC [22]: 1 µg/mL (≈ 1.8 µM); MIC [23]: 0.5 µg/mL (≈ 0.898 µM)
Cc1nc2ccccc2c(=O)n1-c1cccc(OCc2cn(-c3cccc(Cl)c3)nn2)c1 |  | > 64 | > 64 | > 64 | > 64 | > 64 | > 64 | > 64 | > 64 |  | > 64 |  |  |  |  |  |  |  |  |  | 
N#Cc1ccc(/C=C/c2nc3ccccc3c(=O)n2-c2cccc(OCc3cn(-c4ccc(C(F)(F)F)cc4)nn3)c2)cc1 |  | > 64 | > 64 | > 64 | > 64 | > 64 | > 64 | 4 (≈ 6.77 µM) | > 64 |  | > 64 |  |  |  |  |  |  |  |  |  | 
N#Cc1ccc(/C=C/c2nc3ccccc3c(=O)n2-c2cccc(OCc3cn(-c4ccc(Cl)cc4)nn3)c2)cc1 | 40 | > 64 | > 64 | > 64 | > 64 | > 64 | > 64 | 0.5 (≈ 0.898 µM) | > 64 | 20 (≈ 35.9 µM) | > 64 |  |  |  |  |  |  |  |  |  | 
N#Cc1ccc(/C=C/c2nc3ccccc3c(=O)n2-c2cccc(OCc3cn(-c4cccc(F)c4)nn3)c2)cc1 |  | > 64 | > 64 | > 64 | > 64 | > 64 | > 64 | 0.5 (≈ 0.925 µM) | > 64 |  | > 64 |  |  |  |  |  |  |  |  |  | 
